Columns and labels:
Rattus norvegicus [1] = organism: Rattus norvegicus; test: Percent Hemolysis observed in rat red blood cells when Treated with 2 mM concentration; type: functional
Rattus norvegicus [2] = organism: Rattus norvegicus; test: Percent Hemolysis observed in rat red blood cells when Treated with 1 mM concentration; type: functional
Rattus norvegicus [3] = organism: Rattus norvegicus; test: Percent Hemolysis observed in rat red blood cells when Treated with 5 mM concentration; type: functional
Caco-2 = test: Apparent Permeability through Caco-2 cell monolayers (n = 4); type: functional, cell-based
How it was run: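 Caco-2 cells seeded on polycarbonate inserts (0.45 µm pore, 6.5 mm) and grown 21 days to differentiate; TEER >400 Ω/cm² before and after. ³H-acetylated peptide or [¹⁴C]mannitol (200 µM) added apically in HBSS/25 mM HEPES pH 7.4, 37 °C, shaken 400 rpm. Receiver chamber swapped at 30, 90, 150 min; scintillation counting. Papp averaged over four replicates.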

| Compound | Hemolysis (Rattus norvegicus [1]) | Hemolysis (Rattus norvegicus [2]) | Hemolysis (Rattus norvegicus [3]) | Papp (Caco-2) |
| --- | --- | --- | --- | --- |
| CCCCCCCCCCCCOS(=O)(=O)[O-].[Na+] [SODIUM LAURYL SULFATE] | 51.54% | 12.25% | 62.66% |  |
| OC[C@@H](O)[C@@H](O)[C@H](O)[C@H](O)CO |  |  |  | 5.88 10e-6 cm s-1 |

Reference: ChEMBL document CHEMBL1136746 (2003)
